Measured values from ChEMBL document CHEMBL4145471, “New 1,5 and 2,5-disubstituted tetrazoles-dependent activity towards surface barrier of Candida albicans” (Eur J Med Chem, 2018).
≈ marks a conversion by molar mass, not a printed value.

Columns and labels:
Assay type in all cases: functional
Candida albicans [1] = test: Antifungal activity against Candida albicans ATCC 90028 after 48 hrs by M27-A3 microdilution method; settings: ATCC 90028, 48 h
Candida albicans [2] = test: Antifungal activity against Candida albicans ATCC 90028 after 72 hrs by M27-A3 microdilution method; settings: ATCC 90028, 72 h
Candida albicans [3] = test: Antifungal activity against Candida albicans ATCC 90028 after 72 hrs in presence of ergosterol by M27-A3 microdilution method; settings: ATCC 90028, 72 h
Outline: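 Ergosterol-modified M27-A3 assay. Compounds at 512-1 µg/mL serially diluted in RPMI; the 10^3 CFU/mL inoculum is made in RPMI with ergosterol (dissolved in 10% DMSO/1% Tween 80, heated), giving 400 µg/mL ergosterol in the wells. Itraconazole and amphotericin B serve as controls. Plates at 35°C, read after 72 h. MIC is the lowest concentration without visible growth; triplicate on three days, geometric means.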

Candida albicans [4] = test: Antifungal activity against Candida albicans ATCC 90028 at 0.5 ug/ml after 48 hrs relative to control
Outline: (§1)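 Planktonic broth microdilution per M27-A3 in MOPS-buffered RPMI 1640 (pH 7.0), final inoculum 1.8×10^3 cells/mL, compounds 0.0313–16 µg/mL from 1600 µg/mL stocks in ethanol or DMSO. Incubated at 35°C without agitation; OD405 read at 18 and 48 h. % inhibition was derived from test, sterility (no inoculum) and solvent growth-control wells. Amphotericin B at 0.5 µg/mL served as the 100% control.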

Candida albicans [5] = test: Antifungal activity against Candida albicans ATCC 90028 at 0.5 ug/ml after 18 hrs relative to control; outline: as §1
Candida albicans [6] = test: Fungicidal activity against Candida albicans ATCC 90028 at 16 ug/ml after 48 hrs by M27-A3 microdilution method
Outline: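 After 48 h at 35°C in M27-A3 microdilution plates (compound at 16 µg/mL), 50 µL aliquots from treated and solvent-control wells were diluted 10^4 in PBS and plated on drug-free Sabouraud dextrose agar, then incubated 48 h at 35°C. Reduction R = lg CFU/mL control − lg CFU/mL treated; R ≥ 3 defined as fungicidal.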

Candida albicans [7] = test: Antifungal activity against Candida albicans ATCC 90028 at 0.125 ug/ml after 48 hrs relative to control; outline: as §1
Candida albicans [8] = test: Antifungal activity against Candida albicans ATCC 90028 at 1 ug/ml after 18 hrs relative to control; outline: as §1
Candida albicans [9] = test: Antifungal activity against Candida albicans ATCC 90028 at 16 ug/ml after 18 hrs relative to control; outline: as §1
Candida albicans [10] = test: Antifungal activity against Candida albicans ATCC 90028 at 8 ug/ml after 18 hrs relative to control; outline: as §1
Candida albicans [11] = test: Antifungal activity against Candida albicans ATCC 90028 at 16 ug/ml after 48 hrs relative to control; outline: as §1
Candida albicans [12] = test: Antifungal activity against Candida albicans ATCC 90028 at 0.25 ug/ml after 48 hrs relative to control
Outline: (§2)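 Fluconazole (water stock, diluted in RPMI 1640) tested by CLSI M27-A3 broth microdilution against C. albicans ATCC 90028. Inoculum 1.8×10^3 cells/mL in RPMI 1640 buffered with MOPS, pH 7.0. Incubation at 35°C without agitation, read at 18 and 48 h. Growth by OD405 and visually; inhibition % calculated against solvent growth-control wells after subtracting sterility-control wells.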

Candida albicans [13] = test: Antifungal activity against Candida albicans ATCC 90028 at 0.125 ug/ml after 18 hrs relative to control; outline: as §1
Candida albicans [14] = test: Antifungal activity against Candida albicans ATCC 90028 at 8 ug/ml after 48 hrs relative to control; outline: as §1
Candida albicans [15] = test: Antifungal activity against Candida albicans ATCC 90028 at 0.0625 ug/ml after 48 hrs relative to control; outline: as §1
Candida albicans [16] = test: Antifungal activity against Candida albicans ATCC 90028 at 4 ug/ml after 48 hrs relative to control; outline: as §1
Candida albicans [17] = test: Antifungal activity against Candida albicans ATCC 90028 at 0.25 ug/ml after 18 hrs relative to control; outline: as §2
Candida albicans [18] = test: Antifungal activity against Candida albicans ATCC 90028 at 2 ug/ml after 48 hrs relative to control; outline: as §1
Candida albicans [19] = test: Antifungal activity against Candida albicans ATCC 90028 at 0.0313 ug/ml after 48 hrs relative to control
Candida albicans [20] = test: Antifungal activity against Candida albicans ATCC 90028 at 4 ug/ml after 18 hrs relative to control; outline: as §1
Candida albicans [21] = test: Antifungal activity against Candida albicans ATCC 90028 at 1 ug/ml after 48 hrs relative to control; outline: as §1
Candida albicans [22] = test: Antifungal activity against Candida albicans ATCC 90028 at 2 ug/ml after 18 hrs relative to control; outline: as §1
Candida albicans [23] = test: Antifungal activity against Candida albicans ATCC 90028 at 0.0625 ug/ml after 18 hrs relative to control
Candida albicans [24] = test: Antifungal activity against Candida albicans ATCC 90028 at 0.0313 ug/ml after 18 hrs relative to control
Candida albicans [25] = test: Ratio of MIC for Candida albicans ATCC 90028 in presence of ergosterol to MIC for Candida albicans ATCC 90028 in absence of ergosterol
Outline: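 MICs per modified M27-A3 in RPMI with or without ergosterol (final 400 µg/mL, dissolved in 10% DMSO/1% Tween 80 with heating). Inoculum 10³ CFU/mL; tetrazoles and itraconazole tested at 512–1 µg/mL, amphotericin B at 125–0.24 µg/mL. Plates were incubated at 35°C and read at 72 h; MIC was the lowest concentration with no visible growth. Run in triplicate on three days, geometric means.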

OC(Cn1cncn1)(Cn1cncn1)c1ccc(F)cc1F [FLUCONAZOLE]
MIC (Candida albicans [1]): 0.25 µg/mL (≈ 0.816 µM)

C[C@@H]1[C@H](O)[C@@H](C)/C=C/C=C/C=C/C=C/C=C/C=C/C=C/[C@H](O[C@@H]2O[C@H](C)[C@@H](O)[C@H](N)[C@@H]2O)C[C@@H]2O[C@](O)(C[C@@H](O)C[C@@H](O)[C@H](O)CC[C@@H](O)C[C@@H](O)CC(=O)O[C@H]1C)C[C@H](O)[C@H]2C(=O)O [AMPHOTERICIN B]
MIC (Candida albicans [2]): 0.03 µg/mL (≈ 0.0325 µM) | MIC (Candida albicans [3]): 0.24 µg/mL | Activity (Candida albicans [4]): 100% | Activity (Candida albicans [5]): 100%

c1ccc(-c2nnn(CCCN3CCOCC3)n2)cc1
Activity (Candida albicans [6]): -0.34 log10CFU/ml | Activity (Candida albicans [7]): 97.95% | Activity (Candida albicans [8]): 80.42% | Activity (Candida albicans [4]): 99.59% | Activity (Candida albicans [9]): 97.02% | Activity (Candida albicans [10]): 99.94% | Activity (Candida albicans [11]): 99.31% | Activity (Candida albicans [12]): 99.13% | Activity (Candida albicans [13]): 99.81% | Activity (Candida albicans [14]): 98.82% | Activity (Candida albicans [15]): 99.55% | Activity (Candida albicans [16]): 99.15% | Activity (Candida albicans [17]): 99.96% | Activity (Candida albicans [18]): 98.84% | Activity (Candida albicans [19]): 98.98% | Activity (Candida albicans [20]): 99.64% | Activity (Candida albicans [21]): 98.87% | Activity (Candida albicans [22]): 85.92% | Activity (Candida albicans [23]): 99.93% | Activity (Candida albicans [24]): 94.63% | Activity (Candida albicans [5]): 99.52%

Clc1ccccc1-c1nnn(CCCN2CCOCC2)n1
Activity (Candida albicans [6]): -0.08 log10CFU/ml | Activity (Candida albicans [7]): 98.94% | Activity (Candida albicans [8]): 98.01% | Activity (Candida albicans [4]): 98.83% | Activity (Candida albicans [9]): 99.64% | Activity (Candida albicans [10]): 98.97% | Activity (Candida albicans [11]): 99.2% | Activity (Candida albicans [12]): 98.01% | Activity (Candida albicans [13]): 98.25% | Activity (Candida albicans [14]): 98.97% | Activity (Candida albicans [15]): 99% | Activity (Candida albicans [16]): 98.91% | Activity (Candida albicans [17]): 90.79% | Activity (Candida albicans [18]): 97.16% | Activity (Candida albicans [19]): 99.12% | Activity (Candida albicans [20]): 98.62% | Activity (Candida albicans [21]): 99.02% | Activity (Candida albicans [22]): 92.76% | Activity (Candida albicans [23]): 98.7% | Activity (Candida albicans [24]): 100% | Activity (Candida albicans [5]): 98.11%

CCOC(=O)CCn1nnc(-c2ccccc2Cl)n1
Activity (Candida albicans [6]): 0.19 log10CFU/ml | Activity (Candida albicans [7]): 98.82% | Activity (Candida albicans [8]): 99.38% | Activity (Candida albicans [4]): 98.84% | Activity (Candida albicans [9]): 100% | Activity (Candida albicans [10]): 99.23% | Activity (Candida albicans [11]): 98.83% | Activity (Candida albicans [12]): 99.09% | Activity (Candida albicans [13]): 99.97% | Activity (Candida albicans [14]): 98.84% | Activity (Candida albicans [15]): 98.78% | Activity (Candida albicans [16]): 99.05% | Activity (Candida albicans [17]): 99.86% | Activity (Candida albicans [18]): 99.41% | Activity (Candida albicans [19]): 99.27% | Activity (Candida albicans [20]): 100% | Activity (Candida albicans [21]): 98.86% | Activity (Candida albicans [22]): 99.98% | Activity (Candida albicans [23]): 99.86% | Activity (Candida albicans [24]): 97.51% | Activity (Candida albicans [5]): 96.86%

CCC(C)n1ncn(-c2ccc(N3CCN(c4ccc(OCC5COC(Cn6cncn6)(c6ccc(Cl)cc6Cl)O5)cc4)CC3)cc2)c1=O (centres undefined) [ITRACONAZOLE]
Ratio (Candida albicans [25]): 2
